The list is not random: actives were taken first. Their share in the collection is about 1.5%.
APJ antag – blocks the human apelin receptor APJ. P35414. CHO-K1 APJ beta-arrestin complementation, luminescence. inhibition, % at 20 µM. 0.32% of 330,000 active;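 active = inhibition above about 40% at 20 µM, limit read from the data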;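 note: cells challenged with 10 nM apelin-13 agonist together with compound; plate controls were apelin-13 plus DMSO wells for no effect and DMSO wells lacking apelin-13 for full effect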
hiPSC survival – hiPSC single-cell survival enhancement; ATPlite luminescence; 100% = ROCK inhibitor wells, 0% = DMSO; survival enhancement, % at 20 µM; 0.044% of 360,000 active; in the data active = survival enhancement above about 18%;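 note: cells exposed to compounds for 16 hours before the ATP read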
EBI2 antag – antagonists of human EBI2 receptor | inhibition, % at 5 µM | P32249 | 0.81% of 360,000 active | AID 651636 | EBI2 beta-arrestin recruitment, luminescence, 7a,25-OHC stimulated; in the data active = inhibition above about 38%;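 note: enzyme fragment complementation signal reports receptor beta-arrestin coupling in cells; 0% = agonist plus DMSO wells and 100% = wells without agonist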
APJ ag – activates the human apelin receptor APJ; P35414; CHO-K1 APJ PathHunter beta-arrestin, luminescence; 0% DMSO wells, 100% apelin; activation, % at 20 µM; 0.11% of 330,000 active; AID 2520;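 active = activation more than six SD over the plate average, tested at 20 µM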;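 note: 0% = DMSO alone and 100% = apelin-13 at 10 nM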
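Test system: CHO-K1 APJ beta-arrestin complementation cell line. Amount: cell density 1000 per well. Controls: DMSO negative, 10 nM Apelin-13 positive. Signal: luminescent beta-gal fragment complementation, chemiluminescent substrate. Read-out basis: agonist-driven arrestin binding to APJ. Timing: compound stimulation 90 min at 25 °C, detection 60 min.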
CXCR6 inh – inhibitors of human CXCR6 receptor. O00574. CHO-K1 PathHunter CXCR6 beta-arrestin, luminescence. 0.36% of 360,000 active. inhibition, % at 20 µM; in the data active = inhibition above about 34%, passing the limit was not always enough;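 note: antagonist mode with CXCL16 agonist at 10 nM final; 0% = 10 nM CXCL16 with DMSO and 100% = unstimulated wells without agonist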
CCR6 antag – antagonists of human CCR6 receptor; P51684; CHO-K1 CCR6 PathHunter beta-arrestin, luminescence, CCL20-stimulated; inhibition, % at 20 µM; 0.49% of 340,000 active;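 active = compounds whose inhibition of the agonist-driven luminescence signal at 20 µM reaches about 50%, limit read from the data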;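 note: cells stimulated with CCL20 at 14 nM final; plate controls were DMSO with CCL20 for no effect and DMSO without agonist for full effect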
Target sequence (P51684 whole entry, looked up): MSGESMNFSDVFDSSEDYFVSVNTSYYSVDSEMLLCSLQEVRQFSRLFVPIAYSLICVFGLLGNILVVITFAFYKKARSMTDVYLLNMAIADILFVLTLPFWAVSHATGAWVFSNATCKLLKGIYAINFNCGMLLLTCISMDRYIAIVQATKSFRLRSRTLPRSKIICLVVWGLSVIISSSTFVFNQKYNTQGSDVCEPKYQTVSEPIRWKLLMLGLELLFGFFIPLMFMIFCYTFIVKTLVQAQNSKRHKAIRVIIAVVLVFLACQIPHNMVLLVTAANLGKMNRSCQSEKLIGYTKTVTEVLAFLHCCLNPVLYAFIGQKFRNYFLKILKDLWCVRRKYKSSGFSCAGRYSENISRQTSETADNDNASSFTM
Starred values were filed as active, the others as inactive; . = not tested or not shown.

SMILES	APJ antag	hiPSC survival	EBI2 antag	APJ ag	CXCR6 inh	CCR6 antag
CCOC(=O)C1CCCN(C(=O)CSc2nnnn2C)C1 (stereo not drawn)	-13	0	0	2	-2	-9
Cc1nnc(N=c2ssnc2Cl)o1	21	-3	41*	-1	13	56*
Fc1ccc(-c2nnc(-c3ccc4ccccc4c3)o2)cc1	.	-3	-4	.	7	6
O=[N+]([O-])c1c(Nc2ccccc2O)cc(Cl)c2nonc12	93*	7	61*	-5	107*	106*
C[C@@H](C(=O)Nc1ccc2ccccc2c1)[C@@H]1C[C@@]1(C)[C@@H](NC(=O)c1ccccc1)c1ccccc1	-15	-1	54*	5	2	7
COC(=O)CN1C(=O)[C@H]2[C@@H](/C=C/c3ccccc3)N3C(=O)CN(Cc4ccccc4)C(=O)[C@@]3(C)[C@H]2C1=O	-52	3	-2	6	-6	0
NS(=O)(=O)c1ccc(CCNC(=O)C2CCN(S(=O)(=O)c3ccc(Br)s3)CC2)cc1	2	1	-7	-2	-7	13
CC(=O)CSc1ccc(-c2nc3cc(C)c(C)cc3[nH]2)cn1	-4	-4	31	-3	-16	-10
CCOC(=O)C1CCN(c2nc3ccccc3nc2C(C#N)C(=O)OCCOC)CC1 (stereo not drawn)	18	0	22	-5	13	27
COc1ccc(N=C2S/C(=C\c3ccc(Cl)c([N+](=O)[O-])c3)C(=O)N2CCN(C)C)cc1	19	14	62*	0	17	25
COc1cc(OC)cc(-c2nc3ccccc3c(=O)n2OC(=O)c2ccc(C)c(C)c2)c1	-17	-4	-18	11*	-7	-11
Cc1noc(C)c1COc1ccccc1C(=O)N(C)Cc1ccco1	-12	1	0	-4	7	8
COC1=CC(=O)C=C(OC)C1=O	.	-3	-10	.	81*	86*
Cc1ccc2nc(C)c(CN3CCN(c4ccc([N+](=O)[O-])cc4Cl)CC3)n2c1	18	0	47*	3	6	.
COc1cccc(-c2cc(C(=O)NCC3CCCO3)c3cc(C)cc(C)c3n2)c1 (stereo not drawn)	6	0	7	3	4	17
Cn1nnnc1N=N/C(=N/Nc1ccccc1)c1ccccc1	37	-1	-4	-7	44*	87*
COC[C@H]1CCCN1c1ccc2c(c1)O[C@@H](COCc1ccccc1)CN([C@H](C)c1ccccc1)S2(=O)=O	.	0	11	.	8	.
COCCN=c1scc(-c2ccc3c(c2)NC(=O)CO3)n1/N=C(\C)c1ccc(O)cc1	0	0	37	-6	56*	.
Cn1cccc1Cc1nnc(SCC(=O)N2CCCC2)n1CCc1ccccc1	-75	1	6	-3	-3	7
CCOc1ccc(S(=O)(=O)Nc2cccc(C(=O)N3CC(C)OC(C)C3)c2)cc1 (stereo not drawn)	17	0	-6	-1	2	-6
Cc1cc(/C=C(\C#N)C(=O)NCCc2c[nH]c3ccccc23)c(C)n1C	2	2	11	-1	12	19
Cc1[nH]c2ccccc2c1/C=N/Nc1ccc([N+](=O)[O-])cc1	.	0	42*	.	38	65*
Cc1ccc(-c2csc(NC(=O)C3=COCCO3)n2)cc1	16	-1	0	-1	0	-8
COc1ccc(N(CC(=O)Nc2cc(C)ccc2C)S(=O)(=O)c2c(C)noc2C)cc1	-3	0	-6	-1	-7	-7
O=C(CCN1C(=O)NC2(CCCC2)C1=O)Nc1cccc(S(=O)(=O)N2CCOCC2)c1	-5	2	11	0	-7	2
SMILES	APJ antag	hiPSC survival	EBI2 antag	APJ ag	CXCR6 inh	CCR6 antag
On1ccccc1=S	.	-3	37	.	75*	83*
O=C(CCOc1ccccc1)OCC(=O)c1cc2ccccc2o1	36	2	-8	-10	29	85*
O=S(=O)(c1ccc2nc(N3CCN(c4ccc(F)cc4)CC3)ccc2c1)N1CCCCC1	13	1	19	-7	5	13
CCOc1cc2[nH]c(=S)n(CCCOC)c(=O)c2cc1OCC	-21	2	11	-2	5	-1
CC(C)C12CN3CC(C(C)C)(CN(C1)C3c1ccccc1O)C2=O (stereo not drawn)	1	21*	-2	-7	2	19
CN1CCN(C(=O)c2cnn(-c3ccccc3)c2NC(=O)c2ccccc2)CC1	13	-1	-10	-2	7	3
Cc1cc(N=O)c(C)cc1O	.	3	7	.	0	.
CC(=O)Oc1ccc(-c2ccc(C(=O)OCC(=O)N(C)CC(=O)Nc3ccccc3Cl)cc2)cc1	3	0	18	21	-12	-17
Cc1cc(N2C(=O)C=CC2=O)c([N+](=O)[O-])cc1C	17	1	8	-3	85*	.
CNC(=O)c1c(NC(=O)c2nc3ccccc3s2)sc2c1CCC2	39	2	10	-6	40*	.
CCN(CC)c1ccc(C(=S)N2CCN(c3ccccc3)CC2)cc1	6	-1	64*	-6	6	32
Cn1c(N)c(C(=O)COC(=O)/C=C/c2cccc(Cl)c2)c(=O)n(C)c1=O	9	-2	-14	-5	1	6
N#CC1C(=N)Cc2ccccc2-c2ccccc21 (stereo not drawn)	.	2	-6	.	0	1
CC(=O)c1c(N)[nH]c(-c2ccccc2)nc1=S	24	-2	0	-9	16	57*
O=C1/C(=C/c2ccc(O)c([N+](=O)[O-])c2)SC(=S)N1Cc1ccccc1	50*	2	8	-9	44*	54*
Cc1cc(NCc2ccccn2)n2c(nc3ccccc32)c1C#N	.	-2	-8	.	-15	-7
O=C1C=CC(=O)N1c1ccccc1N1C(=O)C=CC1=O	.	-3	25	.	72*	108*
COc1ccccc1N1CCN(/N=C/c2ccccc2C(=O)O)CC1	10	0	3	-1	4	6
CC1=NN(c2ccc(Br)cc2)C(=O)/C1=C/c1cccs1	3	4	57*	-1	6	12
COC1=CC(=O)c2ccccc2C1=O	1	-5	-4	-1	-24	-3
COc1ccc(N=C2C(=O)Nc3ccccc32)cc1	33	-2	16	-11	8	33
O=c1[nH]c(CN2CCCCC2)nc2ccccc12	3	4	-13	-2	8	-1
